This is an account of results in article PMC3863817 (Scientific Reports, 2013).

Test [1] has as its system KB cells. The test can be described thus: Measurement of cellular ATP levels. The note with it: positive control, 1 μM for 4 h. Type of test: cell-based, human. In outline:
(§1)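 Cells plated at 2 × 10^5 per well and grown 1 day. They were exposed to 20 μM test compound for 4, 8, 16 or 24 h, or to rotenone (1 μM, 4 h) as positive control, at 37°C. KB cells were in folic acid-depleted RPMI-1640 and COS7 in DMEM, each with 10% FBS. Harvested cells were lysed in 1% TCA/4 mM EDTA for 20 min on ice, then Tris (pH 7.4). ATP was read with a bioluminescent kit on a chemiluminometer.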

Test [2] has as its system COS7 cells. The test can be described thus: Measurement of cellular ATP levels. The class given is cell-based, African green monkey. The note with it: positive control, 1 μM for 4 h. In outline: as §1

Regarding `C=C(C)[C@H]1Cc2c(ccc3c2O[C@@H]2COc4cc(OC)c(OC)cc4[C@@H]2C3=O)O1` [rotenone], the “Cellular ATP level, in words” value in test [1] and in test [2] was “induce a decrease in cellular ATP level” each time.
